Reference: ChEMBL document CHEMBL1149755, “Synthesis, physicochemical and anticonvulsant properties of new N-phenylamino derivatives of 2-azaspiro[4.4]nonane- and [4.5]decane-1,3-diones: part V” (Eur J Med Chem, 2008)
Calls of active or inactive are those of the source. The rule behind the calls is not given here.

Key:
[1] = system: Mus musculus; assay: Neurotoxicity in ip dosed mouse after 0.5 hrs by rotarod test; assay type: toxicity, organism-based; details: in vivo
Procedure, shortened: (§1)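 Phase I screen: intraperitoneal injection into mice as suspension in 0.5% methylcellulose at 30, 100 and 300 mg/kg; MES, subcutaneous pentylenetetrazole and rota-rod minimal motor impairment assessed at 0.5 h and 4 h after dosing (2 h also reported for some MES readings). Value is minimum dose showing activity or toxicity.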

[2] = Lipophilicity, log kw of compound by RP-HPLC; assay type: physicochemical
Procedure, shortened: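 RP-HPLC on end-capped C18 column, acetonitrile-containing mobile phase at several concentrations; uracil as unretained marker for dead volume; UV detection at 214 nm, room temperature; three measurement sets averaged; log kw obtained by extrapolation of linear log k versus organic modifier fraction (log k = log kw − Sφ).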

[3] = system: Mus musculus; assay: Anticonvulsant activity in mouse at 300 mg/kg, ip; assay type: functional, organism-based; design: dose 300 mg/kg; procedure, shortened: as §1
[4] = system: Mus musculus; assay: Anticonvulsant activity in ip dosed mouse after 4 hrs by maximal electroshock test; assay type: functional; procedure, shortened: as §1
[5] = system: Mus musculus; assay: Anticonvulsant activity in ip dosed mouse after 0.5 hrs by subcutaneous pentylenetetrazole test; assay type: functional; procedure, shortened: as §1
[6] = system: Mus musculus; assay: Anticonvulsant activity in ip dosed mouse after 4 hrs by subcutaneous pentylenetetrazole test; assay type: functional; procedure, shortened: as §1
[7] = system: Mus musculus; assay: Anticonvulsant activity in mouse at 100 mg/kg, ip; assay type: functional, organism-based; design: dose 100 mg/kg; procedure, shortened: as §1
[8] = system: Rattus norvegicus; assay: Neurotoxicity in rat at 30 mg/kg, po after 0.25 hrs by rotarod test; assay type: toxicity, organism-based; design: dose 30 mg/kg, route oral; details: in vivo
Procedure, shortened: (§2)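 Phase VIa: oral administration to rats, four animals, fixed 30 mg/kg; MES protection and rota-rod neurotoxicity read at 0.25, 0.5, 1, 2 and 4 h post dose. Reported as number of animals protected (or showing toxicity) over number tested.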

[9] = system: Rattus norvegicus; assay: Neurotoxicity in rat at 30 mg/kg, po after 0.5 hrs by rotarod test; assay type: toxicity, organism-based; design: dose 30 mg/kg, route oral; details: in vivo; procedure, shortened: as §2
[10] = system: Rattus norvegicus; assay: Neurotoxicity in rat at 30 mg/kg, po after 1 hr by rotarod test; assay type: toxicity, organism-based; design: dose 30 mg/kg, route oral; details: in vivo; procedure, shortened: as §2
[11] = system: Rattus norvegicus; assay: Neurotoxicity in rat at 30 mg/kg, po after 2 hrs by rotarod test; assay type: toxicity, organism-based; design: dose 30 mg/kg, route oral; details: in vivo; procedure, shortened: as §2
[12] = system: Rattus norvegicus; assay: Neurotoxicity in rat at 30 mg/kg, po after 4 hrs by rotarod test; assay type: toxicity, organism-based; design: dose 30 mg/kg, route oral; details: in vivo; procedure, shortened: as §2
[13] = species on record: Rattus norvegicus; assay: Displacement of [3H]muscimol from GABAA receptor in rat brain cortex; assay type: tissue-based
Procedure, shortened: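 Rat brain membranes washed repeatedly in ice-cold 50 mM Tris-HCl pH 7.4, stored at −20 °C at least 18 h; incubated 10 min at 0 °C with 3 nM [3H]muscimol (stock) and eight test concentrations 10^-11–10^-4 M; nonspecific binding with GABA; filtration, scintillation counting, duplicates, iterative curve fitting.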

[14] = system: Mus musculus; assay: Anticonvulsant activity in ip dosed mouse after 0.5 hrs by maximal electroshock test; assay type: functional; procedure, shortened: as §1
[15] = system: Rattus norvegicus; assay: Anticonvulsant activity in po dosed rat after 2 hrs by maximal electroshock test; assay type: functional
Procedure, shortened: (§3)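 Phase II quantification in rats after oral dosing: median effective dose in MES and scPTZ seizure tests determined at the previously estimated time of peak effect, 2 h.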

[16] = system: Rattus norvegicus; assay: Anticonvulsant activity in po dosed rat after 2 hrs by subcutaneous pentylenetetrazole test; assay type: functional; procedure, shortened: as §3
[17] = system: Mus musculus; assay: Toxicity in mouse at 30 mg/kg, ip; assay type: organism-based; design: dose 30 mg/kg, route intraperitoneal; details: in vivo; procedure, shortened: as §1
[18] = system: Mus musculus; assay: Neurotoxicity in ip dosed mouse after 4 hrs by rotarod test; assay type: toxicity, organism-based; details: in vivo; procedure, shortened: as §1
[19] = system: Mus musculus; assay: Anticonvulsant activity in ip dosed mouse after 2 hrs by maximal electroshock test; assay type: functional; procedure, shortened: as §1

SMILES: CC1CCCCC12CC(=O)N(Nc1ccccc1Cl)C2=O (stereo unspecified)
- Minimum neurotoxic dose [1]: 100 mg/kg
- logKw [2]: 2.515
- Activity [3]: inactive

SMILES: CC1CCCC2(CC(=O)N(Nc3ccc(Cl)cc3Cl)C2=O)C1 (stereo unspecified)
- logKw [2]: 2.976
- Activity [3]: inactive

SMILES: CC1CCCCC12CC(=O)N(Nc1ccc(Cl)cc1Cl)C2=O (stereo unspecified)
- Activity [4]: 300 mg/kg
- Activity [5]: 300 mg/kg
- logKw [2]: 2.847
- Activity [3]: Active

SMILES: O=C1CC2(CCCCC2)C(=O)N1Nc1ccc(Cl)cc1Cl
- Activity [4]: 100 mg/kg
- Activity [6]: 300 mg/kg
- Activity [7]: Active
- logKw [2]: 2.634
- Activity [8]: Non-toxic
- Activity [9]: Non-toxic
- Activity [10]: Non-toxic
- Activity [11]: Non-toxic
- Activity [12]: Non-toxic
- Activity [13]: inactive

SMILES: O=C1CC2(CCCCC2)C(=O)N1Nc1ccccc1Cl
- logKw [2]: 2.322
- Activity [3]: inactive

SMILES: O=C1CC2(CCCC2)C(=O)N1Nc1ccc(Cl)cc1Cl
- Activity [14]: 100 mg/kg
- Activity [4]: 300 mg/kg
- Minimum neurotoxic dose [1]: 300 mg/kg
- Activity [7]: Active
- logKw [2]: 2.419
- Activity [8]: Non-toxic
- Activity [9]: Non-toxic
- Activity [10]: Non-toxic
- Activity [11]: Non-toxic
- Activity [12]: Non-toxic
- ED50 [15]: > 180 mg/kg
- TD50 [15]: > 250 mg/kg
- ED50 [16]: > 125 mg/kg
- TD50 [16]: > 250 mg/kg
- Activity [13]: inactive

SMILES: O=C1CC2(CCCC2)C(=O)N1Nc1ccccc1Cl
- Activity [14]: 300 mg/kg
- Activity [5]: 300 mg/kg
- logKw [2]: 2.095
- Activity [3]: Active
- Activity [8]: Non-toxic
- Activity [9]: Non-toxic
- Activity [10]: Non-toxic
- Activity [11]: Non-toxic
- Activity [12]: Non-toxic

SMILES: O=C1CC(C2CCCCC2)C(=O)N1Nc1ccc(Cl)cc1Cl (stereo unspecified)
- logKw [2]: 2.896
- Activity [3]: inactive

SMILES: O=C1CC2(CCCCC2)C(=O)N1Nc1ccc(Br)cc1
- Activity [4]: 100 mg/kg
- Minimum neurotoxic dose [1]: 30 mg/kg
- Activity [7]: Active
- logKw [2]: 2.337
- Activity [13]: inactive
- Activity [17]: Toxic

SMILES: O=C1CC(C2CCCCC2)C(=O)N1Nc1ccccc1Cl (stereo unspecified)
- logKw [2]: 2.536
- Activity [3]: inactive

SMILES: CC1CCC2(CC1)CC(=O)N(Nc1ccc(Cl)cc1Cl)C2=O (stereo unspecified)
- Minimum neurotoxic dose [1]: 100 mg/kg
- Activity [18]: 100 mg/kg
- logKw [2]: 2.977
- Activity [3]: inactive

SMILES: CC1CCCCC12CC(=O)N(Nc1ccc(Br)cc1)C2=O (stereo unspecified)
- Activity [4]: 300 mg/kg
- Activity [18]: 300 mg/kg
- logKw [2]: 2.561
- Activity [19]: 100 mg/kg
- Activity [3]: Active

SMILES: O=C1CC2(CCCC2)C(=O)N1Nc1ccc(Br)cc1
- Activity [4]: 300 mg/kg
- Activity [5]: 300 mg/kg
- Minimum neurotoxic dose [1]: 100 mg/kg
- logKw [2]: 2.115
- Activity [19]: 100 mg/kg
- Activity [3]: Active
- Activity [13]: inactive
